Source: ChEMBL document CHEMBL1155396, “The synthesis and angiotensin converting enzyme (ACE) inhibitory activity of chalcones and their pyrazole derivatives” (Bioorg Med Chem Lett, 2010)

Key:
[1] = target: T1, Angiotensin-converting enzyme (Oryctolagus cuniculus, UniProt P12822); experiment: (§1) Inhibition of ACE in rabbit lung assessed as decrease in dansylglycine concentration after 5 mins by HPLC analysis
T1 sequence (P12822 whole entry): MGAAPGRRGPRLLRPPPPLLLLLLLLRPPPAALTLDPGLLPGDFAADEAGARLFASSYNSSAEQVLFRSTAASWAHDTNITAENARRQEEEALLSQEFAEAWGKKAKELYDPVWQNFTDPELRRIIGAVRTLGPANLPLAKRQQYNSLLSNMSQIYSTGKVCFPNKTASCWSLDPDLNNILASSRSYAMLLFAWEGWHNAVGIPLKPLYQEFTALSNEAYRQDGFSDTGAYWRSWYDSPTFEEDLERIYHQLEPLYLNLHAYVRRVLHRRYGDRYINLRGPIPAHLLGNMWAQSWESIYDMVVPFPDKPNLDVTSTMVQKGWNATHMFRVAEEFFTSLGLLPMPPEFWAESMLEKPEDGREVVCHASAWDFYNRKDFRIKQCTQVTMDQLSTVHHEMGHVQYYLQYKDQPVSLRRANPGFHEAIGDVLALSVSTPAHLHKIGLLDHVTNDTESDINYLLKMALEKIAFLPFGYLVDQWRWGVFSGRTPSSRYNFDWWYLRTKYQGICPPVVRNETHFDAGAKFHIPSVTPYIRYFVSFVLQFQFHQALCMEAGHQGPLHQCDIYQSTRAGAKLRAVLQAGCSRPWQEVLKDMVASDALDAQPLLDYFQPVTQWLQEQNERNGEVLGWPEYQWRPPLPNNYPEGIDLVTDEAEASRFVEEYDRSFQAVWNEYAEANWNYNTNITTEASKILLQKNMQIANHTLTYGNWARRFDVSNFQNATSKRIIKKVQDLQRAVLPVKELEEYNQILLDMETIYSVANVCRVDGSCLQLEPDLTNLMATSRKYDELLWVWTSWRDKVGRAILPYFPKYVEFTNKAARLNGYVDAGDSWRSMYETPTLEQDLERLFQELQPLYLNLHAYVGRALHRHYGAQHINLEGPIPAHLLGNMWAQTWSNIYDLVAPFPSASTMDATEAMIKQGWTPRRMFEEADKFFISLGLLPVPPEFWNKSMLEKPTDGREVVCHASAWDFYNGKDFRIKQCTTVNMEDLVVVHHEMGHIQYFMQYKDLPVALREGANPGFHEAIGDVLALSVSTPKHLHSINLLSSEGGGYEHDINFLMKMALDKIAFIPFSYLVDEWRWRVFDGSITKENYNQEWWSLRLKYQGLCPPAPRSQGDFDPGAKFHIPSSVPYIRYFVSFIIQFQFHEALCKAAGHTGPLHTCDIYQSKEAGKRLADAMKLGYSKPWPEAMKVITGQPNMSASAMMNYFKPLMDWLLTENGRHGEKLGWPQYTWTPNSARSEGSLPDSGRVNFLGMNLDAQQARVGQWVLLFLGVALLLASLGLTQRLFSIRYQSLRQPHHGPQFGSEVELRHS
Summary of the method: (§2)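 Rabbit lung ACE, pre-incubated 5 min at 37 °C with compound dissolved in HEPES assay buffer. Reaction started with substrate dansyltriglycine (7.86 mM) plus internal standard dansyl-L-glutamine (0.353 mM), both in the added combined solution. Incubation time was set from a calibration curve. Dansylglycine was quantified by reversed-phase HPLC with UV detection, using isocratic 10 mM NaH₂PO₄ (pH 7)/acetonitrile 88:12. Percent inhibition was taken versus control, with IC50 by nonlinear regression; means of three experiments.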

[2] = target: T2, Angiotensin-converting enzyme (Oryctolagus cuniculus) (UniProt P12822); experiment: as §1; summary of the method: as §2
T2 sequence (whole entry): T1 sequence (P12822 whole entry)

SMILES | IC50 [1] [µM] | inhibition [2]
COc1ccc(/C=C/C(=O)c2cc(OC)c(OC)c(OC)c2)cc1[N+](=O)[O-] | 516 | 
O=c1cc(-c2ccc(O)c(O)c2)oc2cc(O[C@@H]3O[C@H](CO)[C@@H](O)[C@H](O)[C@H]3O)cc(O)c12 [GALUTEOLIN] | 280 | 
O=c1c(O[C@@H]2O[C@H](CO)[C@H](O)[C@H](O)[C@H]2O)c(-c2ccc(O)cc2)oc2cc(O)cc(O)c12 [TRIFOLIN] | 260 | 
COc1cc(C2CC(c3cc(OC)c(OC)c(OC)c3)=NN2C)ccc1O (centres undefined) | 674 | 
COc1ccc(C2CC(c3cc(OC)c(OC)c(OC)c3)=NN2C)cc1F (centres undefined) | 770 | 
COc1cc(/C=C/C(=O)c2cc(OC)c(OC)c(OC)c2)ccc1O | 246 | Dose-dependent effect
COc1ccc(C2CC(c3cc(OC)c(OC)c(OC)c3)=NN2C)cc1O (centres undefined) | 762 | 
COc1ccc(/C=C/C(=O)c2cc(OC)c(OC)c(OC)c2)cc1F | 570 | 
COc1cc([C-]2CC(c3ccc([N+](=O)[O-])c(O)c3)[N+](C)=N2)cc(OC)c1OC (centres undefined) | 599 | 
COc1ccc(C2CC(c3cc(OC)c(OC)c(OC)c3)=NN2C)cc1 (centres undefined) | 435 | Dose-dependent effect
COc1cc(C2=NN(C)C(c3ccccc3)C2)cc(OC)c1OC (centres undefined) | 805 | 
COc1ccc(C2CC(c3cc(OC)c(OC)c(OC)c3)=NN2C)cc1[N+](=O)[O-] (centres undefined) |  | Dose-dependent effect
COc1cc(C(=O)/C=C/c2ccccc2)cc(OC)c1OC | 338 | Dose-dependent effect
COc1cccc(C2CC(c3cc(OC)c(OC)c(OC)c3)=NN2C)c1 (centres undefined) | 889 | 
COc1ccc(C2C[C-](c3cc(OC)c(OC)c(OC)c3)N=[N+]2C)cc1[N+](=O)[O-] (centres undefined) | 213 | 
COc1ccc(/C=C/C(=O)c2cc(OC)c(OC)c(OC)c2)cc1O | 225 | Dose-dependent effect
O=c1cc(-c2ccc(O)c(O)c2)oc2cc(O)cc(O)c12 [LUTEOLIN] | 290 | 
O=c1cc(-c2ccc(O)cc2)oc2cc(O)cc(O)c12 [APIGENIN] | 280 | 
COc1cc(C(=O)/C=C/c2ccc([N+](=O)[O-])c(O)c2)cc(OC)c1OC | 552 | 
COc1ccc(/C=C/C(=O)c2cc(OC)c(OC)c(OC)c2)cc1 | 574 | 
O=C(O)[C@H]1O[C@@H](Oc2c(-c3ccc(O)c(O)c3)oc3cc(O)cc(O)c3c2=O)[C@H](O)[C@@H](O)[C@@H]1O [QUERCETIN GLUCURONIDE] | 200 | 
COc1cccc(/C=C/C(=O)c2cc(OC)c(OC)c(OC)c2)c1 | 622 | 
COc1ccc(/C=C/C(=O)c2cc(OC)c(OC)c(OC)c2)cc1N | 219 | Dose-dependent effect
COc1ccc(C2CC(c3cc(OC)c(OC)c(OC)c3)=NN2C)cc1N (centres undefined) | 749 | 
